Test results: ChEMBL document CHEMBL4725413, “Quinoline-Pyrazole Scaffold as a Novel Ligand of Galectin-3 and Suppressor of TREM2 Signaling” (ACS Med Chem Lett, 2020)

What was measured:
BV-2 [1] = assay: Antiinflammatory activity in mouse BV-2 cells assessed as reduction in Abeta-induced IL-12 release incubated for 12 hrs by ELISA; format: functional, cell-based; settings: dose microM 2.5-10, time 12.0 hrs
Method in brief: (§1)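 BV2 microglia co-treated with Aβ fibrils (10 μM) for 12 h, with or without a range of test-compound concentrations. TNFα, IL12 and IL8 were quantified in culture medium. Values are relative to untreated control. Mean ± SD, n = 3.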

BV-2 [2] = assay: Antiinflammatory activity in mouse BV-2 cells assessed as reduction in Abeta-induced TNFalpha release incubated for 12 hrs by ELISA; format: functional, cell-based; settings: dose microM 2.5-10, time 12.0 hrs; method in brief: as §1
Galectin-1 = Galectin-1 (Homo sapiens, UniProt P09382); assay: Binding affinity to recombinant human galectin 1 assessed as dissociation constant by fluorescent anisotropy assay
Chain of Galectin-1 (P09382 whole entry): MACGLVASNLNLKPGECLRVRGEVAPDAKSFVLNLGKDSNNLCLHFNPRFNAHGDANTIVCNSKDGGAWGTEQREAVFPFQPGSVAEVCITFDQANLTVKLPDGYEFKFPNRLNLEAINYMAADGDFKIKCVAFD

[3] = Inhibition of recombinant human galectin-3/recombinant human TREM2 interaction assessed as reduction in TR-FRET signal incubated for 3 hrs by TR-FRET assay
Method in brief: (§2)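 TR-FRET using Eu cryptate-labelled galectin-3 (donor) and Alexa Fluor 647-labelled TREM2 (acceptor). Disruption of binding lowers the TR-FRET ratio. Single-point screening was at 10 μM, with hits defined as >5 SD below the mean signal. Dose-response runs gave IC50.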

BV-2 [4] = assay: Antiinflammatory activity in mouse BV-2 cells assessed as reduction in Abeta-induced IL-8 release incubated for 12 hrs by ELISA; format: functional, cell-based; settings: dose microM 2.5-10, time 12.0 hrs; method in brief: as §1
BV-2 [5] = assay: Antiinflammatory activity in mouse BV-2 cells assessed as reduction in Abeta-induced IL-12 release at 10 uM incubated for 12 hrs by ELISA relative to control; format: functional; method in brief: as §1
BV-2 [6] = assay: Antiinflammatory activity in mouse BV-2 cells assessed as reduction in Abeta-induced TNFalpha release at 10 uM incubated for 12 hrs by ELISA relative to control; format: functional; method in brief: as §1
Galectin-3 [7] = target: T1, Galectin-3 (Homo sapiens, UniProt P17931); assay: Binding affinity to recombinant human galectin 3 assessed as dissociation constant by fluorescent anisotropy assay
T1 sequence (P17931 whole entry): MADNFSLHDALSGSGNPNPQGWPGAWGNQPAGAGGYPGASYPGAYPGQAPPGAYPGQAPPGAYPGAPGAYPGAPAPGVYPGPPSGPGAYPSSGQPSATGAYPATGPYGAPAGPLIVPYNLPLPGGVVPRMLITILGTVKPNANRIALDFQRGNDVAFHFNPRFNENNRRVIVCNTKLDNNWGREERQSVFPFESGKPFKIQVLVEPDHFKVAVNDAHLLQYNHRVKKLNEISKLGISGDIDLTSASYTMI
Method in brief: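 Fluorescence anisotropy. Increasing galectin concentrations were titrated against a fixed concentration of small molecule until anisotropy reached a maximum (saturation), and Kd was derived from this.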

Galectin-3 [8] = target: T1, Galectin-3; assay: Inhibition of galectin 3 in mouse BWZ cells transfected with TREM2 and DAP12 assessed as reduction in lacZ activity incubated for 24 hrs by lacZ reporter gene based beta-galactosidase assay; format: cell-based; settings: dose microM 2.5-10, time 24.0 hrs
Method in brief: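 TREM2-DAP12 reporter assay in BWZ thymoma cells transfected with TREM2 and DAP12. Galectin-3 (5 μM) was the stimulant, co-incubated with a range of compound concentrations. NFAT-driven LacZ β-galactosidase activity was the read-out. Controls were unstimulated cells and galectin-stimulated cells without compound, plus untransfected BWZ cells. Mean ± SD, n = 3.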

Galectin-3 [9] = target: T1, Galectin-3; assay: Binding affinity to recombinant human galectin 3 assessed as dissociation constant by SPR assay
Method in brief: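 SPR with galectin-3 for Kd estimation. TREM2 was also run by SPR as a counter-target.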

Homo sapiens = species: Homo sapiens; assay: Inhibition of recombinant human galectin-3/recombinant human TREM2 interaction assessed as reduction in TR-FRET signal at 10 uM incubated for 3 hrs by TR-FRET assay relative to control; method in brief: as §2

Cn1cc(-c2ccncc2)c(-c2ccc(OCc3ccc4ccccc4n3)cc2)n1 [MARDEPODECT]
inhibition (BV-2 [1]): Dose-dependent effect
inhibition (BV-2 [2]): Dose-dependent effect
Kd (Galectin-1): > 500000 nM
IC50 [3]: 91 nM
inhibition (BV-2 [4]): Dose-dependent effect
inhibition at 10 µM (BV-2 [5]): 40%
inhibition at 10 µM (BV-2 [6]): 50%
Kd (Galectin-3 [7]): 150 nM
inhibition (Galectin-3 [8]): Dose-dependent effect
Kd (Galectin-3 [9]): 290 nM
inhibition (Homo sapiens): > 95%
